# An excerpt weighted towards active compounds, which were near 4.9% of everything screened.
# CHT inh = human CHT choline transport inhibition. B-score at 10 µM. Q9GZV3. actives 0.86% (n = 310,000). CHT-expressing cells, membrane potential dye, choline response; active compounds read low;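 active = B-score over 3 SD under the library average, and starting fluorescence ratio not unusually high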;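 also: choline stimulus applied at its EC90 after an EC20 pre-addition; B-score computed on integrated fluorescence ratio after choline addition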
# Target sequence (Q9GZV3 whole entry, looked up): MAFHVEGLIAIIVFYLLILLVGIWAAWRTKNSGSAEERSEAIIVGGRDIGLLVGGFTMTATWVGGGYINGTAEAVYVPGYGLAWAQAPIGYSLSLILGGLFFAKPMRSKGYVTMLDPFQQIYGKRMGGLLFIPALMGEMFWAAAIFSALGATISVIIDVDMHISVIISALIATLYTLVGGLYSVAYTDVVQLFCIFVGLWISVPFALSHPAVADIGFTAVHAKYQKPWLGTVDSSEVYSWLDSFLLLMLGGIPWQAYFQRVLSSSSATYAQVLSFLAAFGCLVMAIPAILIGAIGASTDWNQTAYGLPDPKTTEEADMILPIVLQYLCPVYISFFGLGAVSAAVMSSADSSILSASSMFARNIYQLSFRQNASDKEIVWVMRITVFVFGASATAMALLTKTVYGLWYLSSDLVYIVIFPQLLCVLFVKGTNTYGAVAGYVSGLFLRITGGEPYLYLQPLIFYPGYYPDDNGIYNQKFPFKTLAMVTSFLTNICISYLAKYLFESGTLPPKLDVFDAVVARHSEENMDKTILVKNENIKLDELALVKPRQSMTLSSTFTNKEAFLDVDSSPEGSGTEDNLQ
# Lipid droplet = hepatic lipid droplet formation modulation | AML12 mouse hepatocytes, oleate lipid droplets, BODIPY imaging | actives 0.4% (n = 240,000) | inhibition, % at 6.5 µM;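 active = lipid droplet intensity inhibited by at least 50%, with more than 500 cells counted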
#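 Technique: fluorescence imaging, 20x objective, two fields per well / Assay system: AML12 hepatocytes (mouse) / Measure: % inhibition of lipid droplet signal / Doses: 6.5 µM single-point dosing / Incubation: overnight exposure / Reagent: 100 µM oleic acid challenge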
# CHT allo act = human CHT allosteric activation | Q9GZV3 | CHT-expressing cells, membrane potential dye, choline EC20; active compounds read high; LV-AA mutant CHT in HEK293 cells | B-score at 10 µM | actives 0.49% (n = 310,000);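 active = initial fluorescence not abnormally high and integrated response B-score, plate-corrected, over 3 SD above library mean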
# HSF-1 act = increases HSF-1 driven luciferase reporter signal; NIH3T3-HGL HSF-1 luciferase reporter, MG132, 8 h; 100% = twice DMSO control signal; activation, % at 9 µM; actives 1.7% (n = 300,000);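 active = mean replicate activation of at least 50% with a set share of replicates each reaching 50%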;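 also: 0% = median of the neutral control wells and 100% = twice that signal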
# HSF1 inhib = HSF1 inhibition. activity change, negative = inhibition, % at 7.5 µM (by protocol). actives 0.77% (n = 300,000). NIH3T3-HGL HSE-luciferase, MG132-induced, luminescence 8 h; active compounds read low;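 active = more than half of replicate wells show activity change below -50%, luminescence cut by over half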;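 also: luciferase reports HSF-1 transcriptional activity via heat shock element; 0% = median of DMSO wells and -100% = zero luminescence signal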
# PHOSPHO1 block = blocks human PHOSPHO1 phosphatase activity; recombinant PHOSPHO1, absorbance phosphatase assay; Q8TCT1; actives 1.1% (n = 290,000); inhibition, % at 13.3 µM; in the data active = inhibition above about 60%
# The depositor's hits bear a star; i = inactive; / = no result given.
SMILES,CHT inh,Lipid droplet,CHT allo act,HSF-1 act,HSF1 inhib,PHOSPHO1 block
OC1(c2ccc(Br)cc2)CCN(Cc2cccc(Br)c2)CC1,i,-14,i,-58,-43,/
Cc1cc(C(=O)NCc2ccc(Cl)cc2)n(-c2ccccc2)n1,i,-6,i,-77,-68*,20
O=C(CC1CCCCC1)NCc1ccccn1,i,0,i,-92,-90*,33
COc1nnc(-c2ccc(C(=O)N3C[C@@H]4C[C@H](C3)c3cccc(=O)n3C4)cc2)c2ccccc12,/,/,/,-69,-58*,-10
COc1ccccc1-n1cnnc1SCC(=O)c1cc(C)n(Cc2cccs2)c1C,i,/,i,25,1,63*
O=c1[nH]c(CN2CCN(c3ccc(F)cc3)CC2)nc2ccccc12,i,/,i,12,8,37
O=C(Nc1ccc2c(c1)OCO2)C1CCN(Cc2cc3c(cc2O)OCO3)CC1,i,/,i,2,0,23
CC(=O)n1cc(N(C(=O)CCl)c2ccc([N+](=O)[O-])cc2)c2ccccc21,i,4,i,75*,61,24
O=C(NCc1cccnc1)c1ccc(COc2ccc(Cl)cc2Cl)o1,i,-7,i,8,2,23
COc1ccc(Cl)cc1C=CC=Nc1ccccc1O,/,/,/,8,8,/
CC(C)NS(=O)(=O)c1ccc(OCC(=O)N2CCCC2)cc1,i,0,i,12,1,-6
COc1ccc2c(c1)CC/C(=C/c1ccccn1)C2=O,i,7,i,66*,38,26
Cc1nc(-c2ccc(NC(=O)Cc3ccccc3)cc2)cs1,i,-13,i,57*,29,37
COc1ccccc1C(=O)Nc1ccccc1SC,i,-11,i,16,3,11
CC(C)(C)c1nnc2sc(SC/C(O)=C(\C#N)c3nc4ccccc4[nH]3)nn2c1=O,i,/,i,19,4,71*
O=C(c1cccc(C(F)(F)F)c1)C1CCCN(Cc2cccc(OCCO)c2)C1 (configuration not stated),i,-28,i,33,16,-2
COc1ccc(NC(=O)C/C(C)=N/NC(=O)c2cccs2)c([N+](=O)[O-])c1,i,24,i,70*,37,8
O=[N+]([O-])c1nn(-c2ccc3c(c2)OCCO3)n(O)c1=Nc1ccc(Cl)cc1,i,/,i,-84,-79*,22
Cn1nnnc1SCC(=O)NC1CCCC1,i,-2,i,2,-6,-9
CC(=O)c1ccc(NC(=O)c2ccc3nc(-c4ccco4)c(-c4ccco4)nc3c2)cc1,i,1,i,1,0,98*
CC(C)NS(=O)(=O)c1ccc(OCC(=O)N2CCCC2)c(Cl)c1,i,17,i,-62,-53*,8
CCn1c(-c2cc(-c3ccc(OC(C)C)cc3)nc3ccccc23)n[nH]c1=S,i,-6,i,23,15,97*
O=C(c1ccc(Cl)cc1)c1oc2ccccc2c1CS(=O)c1ccc(Cl)cc1 (configuration not stated),i,/,i,-7,8,107*
CN(C)S(=O)(=O)c1cccc(NC(=O)c2ccc3c(c2)S(=O)(=O)N=C2CCCCCN23)c1,i,/,i,-4,-6,/
NS(=O)(=O)c1ccc(CCNC(=O)CNCCc2ccccc2)cc1,i,-1,i,37,0,11
COC(=O)c1ccc(CSc2nc3ccc(C)cc3[nH]2)o1,i,-23,i,19,9,76*
COc1cc(CNC(C)(C)C)cc(Br)c1OCc1cccs1,i,20,i,11,-2,6
Cc1ccc(CSCC(=O)Nc2ccc(N3CCOCC3)cc2N2CCOCC2)cc1,i,/,i,15,2,/
Cc1ccc2nsnc2c1S(=O)(=O)NCc1cccnc1,i,1,i,3,2,29
